Assay results taken from ChEMBL document CHEMBL4665884, “Structural Insights into the Recognition of Mono- and Diacetylated Histones by the ATAD2B Bromodomain” (J Med Chem, 2020).

Key:
[1] = target: T1, ATPase family AAA domain-containing protein 2B (Homo sapiens, UniProt Q9ULI0); assay: Binding affinity to N-terminal GST tagged human ATAD2B short form expressed in Escherichia coli by ITC analysis
T1 sequence (Q9ULI0 whole entry): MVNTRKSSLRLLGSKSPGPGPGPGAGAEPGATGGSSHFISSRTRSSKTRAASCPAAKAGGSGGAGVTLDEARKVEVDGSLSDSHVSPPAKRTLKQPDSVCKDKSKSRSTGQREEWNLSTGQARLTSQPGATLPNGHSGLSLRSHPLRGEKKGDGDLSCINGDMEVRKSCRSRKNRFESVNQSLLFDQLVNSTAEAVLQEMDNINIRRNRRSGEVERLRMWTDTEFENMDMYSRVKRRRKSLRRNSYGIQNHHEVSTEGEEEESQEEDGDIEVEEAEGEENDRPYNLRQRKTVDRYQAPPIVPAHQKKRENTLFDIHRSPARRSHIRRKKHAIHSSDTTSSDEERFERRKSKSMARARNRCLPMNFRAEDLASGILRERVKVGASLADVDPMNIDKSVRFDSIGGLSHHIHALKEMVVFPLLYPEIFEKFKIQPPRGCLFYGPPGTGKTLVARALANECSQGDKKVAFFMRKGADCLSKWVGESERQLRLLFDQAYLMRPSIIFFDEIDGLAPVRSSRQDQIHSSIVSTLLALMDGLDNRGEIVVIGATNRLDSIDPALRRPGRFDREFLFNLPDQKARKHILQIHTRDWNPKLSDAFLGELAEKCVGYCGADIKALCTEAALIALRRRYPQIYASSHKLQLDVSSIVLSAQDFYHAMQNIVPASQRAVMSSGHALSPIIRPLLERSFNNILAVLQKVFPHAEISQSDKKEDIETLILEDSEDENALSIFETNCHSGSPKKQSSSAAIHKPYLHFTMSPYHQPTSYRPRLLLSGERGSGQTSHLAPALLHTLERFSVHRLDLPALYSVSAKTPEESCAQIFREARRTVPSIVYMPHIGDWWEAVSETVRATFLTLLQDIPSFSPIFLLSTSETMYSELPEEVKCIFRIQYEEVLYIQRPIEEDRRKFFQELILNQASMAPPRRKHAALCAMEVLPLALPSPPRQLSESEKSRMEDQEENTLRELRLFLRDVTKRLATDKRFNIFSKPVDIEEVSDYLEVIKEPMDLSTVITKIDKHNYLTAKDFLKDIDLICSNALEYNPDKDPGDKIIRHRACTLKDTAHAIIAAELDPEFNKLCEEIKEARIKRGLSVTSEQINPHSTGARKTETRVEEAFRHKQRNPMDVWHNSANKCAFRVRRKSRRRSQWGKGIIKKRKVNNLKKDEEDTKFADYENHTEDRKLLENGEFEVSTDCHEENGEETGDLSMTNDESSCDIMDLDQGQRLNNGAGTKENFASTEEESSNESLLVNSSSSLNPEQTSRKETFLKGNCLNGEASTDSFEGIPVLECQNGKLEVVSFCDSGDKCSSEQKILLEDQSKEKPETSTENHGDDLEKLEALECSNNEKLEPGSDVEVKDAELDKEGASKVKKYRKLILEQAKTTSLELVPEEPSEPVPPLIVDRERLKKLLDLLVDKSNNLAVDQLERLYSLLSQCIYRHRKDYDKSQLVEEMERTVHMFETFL
Summary of the method: (§1)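 GST tag removed by PreScission cleavage after glutathione-resin capture. Protein and peptides were dialyzed into 20 mM NaH2PO4 pH 7.0, 150 mM NaCl. Peptide dilution heats were subtracted. KD is the mean ± SD of triplicates; non-binders were run in duplicate.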

[2] = target: T1, ATPase family AAA domain-containing protein 2B; assay: Binding affinity to N-terminal GST tagged human ATAD2B (953-1085 residues) expressed in Escherichia coli by ITC analysis; summary of the method: as §1
[3] = Binding affinity to N-terminal GST tagged human ATAD2B Y995A mutant expressed in Escherichia coli by ITC analysis; summary of the method: as §1
[4] = Binding affinity to N-terminal GST tagged human ATAD2B Y1037A mutant expressed in Escherichia coli by ITC analysis; summary of the method: as §1
[5] = target: T2, ATPase family AAA domain-containing protein 2 (Homo sapiens, UniProt Q6PL18); assay: Binding affinity to N-terminal GST tagged human ATAD2 (1-25 residues) expressed in Escherichia coli by ITC analysis
T2 sequence (Q6PL18 whole entry): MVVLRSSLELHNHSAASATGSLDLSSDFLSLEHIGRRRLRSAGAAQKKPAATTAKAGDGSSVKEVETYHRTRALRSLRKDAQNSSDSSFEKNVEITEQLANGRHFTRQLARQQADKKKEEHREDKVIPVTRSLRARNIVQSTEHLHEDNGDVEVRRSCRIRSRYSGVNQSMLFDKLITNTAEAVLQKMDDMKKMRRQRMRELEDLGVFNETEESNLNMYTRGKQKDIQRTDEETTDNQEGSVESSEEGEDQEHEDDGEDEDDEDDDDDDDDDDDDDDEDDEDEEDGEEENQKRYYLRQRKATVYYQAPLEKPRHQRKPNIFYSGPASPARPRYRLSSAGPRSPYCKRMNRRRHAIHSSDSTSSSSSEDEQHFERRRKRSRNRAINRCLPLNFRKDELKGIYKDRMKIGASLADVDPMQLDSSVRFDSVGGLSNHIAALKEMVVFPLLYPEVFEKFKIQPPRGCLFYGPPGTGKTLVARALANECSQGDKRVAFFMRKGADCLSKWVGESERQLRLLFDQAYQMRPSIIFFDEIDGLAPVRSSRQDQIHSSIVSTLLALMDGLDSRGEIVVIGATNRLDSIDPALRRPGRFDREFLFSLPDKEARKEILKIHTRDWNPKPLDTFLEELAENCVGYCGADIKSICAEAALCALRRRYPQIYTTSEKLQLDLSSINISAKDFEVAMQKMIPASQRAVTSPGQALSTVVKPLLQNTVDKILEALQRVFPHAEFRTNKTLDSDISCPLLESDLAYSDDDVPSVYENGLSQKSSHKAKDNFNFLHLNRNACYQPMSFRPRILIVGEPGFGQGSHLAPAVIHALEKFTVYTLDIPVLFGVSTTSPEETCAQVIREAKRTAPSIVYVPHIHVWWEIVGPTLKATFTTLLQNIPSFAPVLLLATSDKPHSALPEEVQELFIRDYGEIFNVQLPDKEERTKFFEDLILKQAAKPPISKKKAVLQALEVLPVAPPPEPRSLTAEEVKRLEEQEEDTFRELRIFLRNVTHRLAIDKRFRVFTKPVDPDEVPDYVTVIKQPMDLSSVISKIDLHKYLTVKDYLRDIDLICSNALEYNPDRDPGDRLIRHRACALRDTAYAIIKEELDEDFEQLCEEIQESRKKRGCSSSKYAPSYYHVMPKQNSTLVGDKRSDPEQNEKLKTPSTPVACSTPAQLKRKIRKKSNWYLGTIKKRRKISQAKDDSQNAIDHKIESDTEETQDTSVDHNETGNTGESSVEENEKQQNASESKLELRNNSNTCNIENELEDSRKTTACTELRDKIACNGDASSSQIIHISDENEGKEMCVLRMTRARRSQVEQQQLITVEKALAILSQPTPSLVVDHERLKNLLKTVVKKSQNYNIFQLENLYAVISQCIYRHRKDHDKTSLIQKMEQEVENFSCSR

[6] = Binding affinity to N-terminal GST tagged human ATAD2B N1038A mutant expressed in Escherichia coli by ITC analysis; summary of the method: as §1
[7] = target: T2, ATPase family AAA domain-containing protein 2; assay: Binding affinity to N-terminal GST tagged human ATAD2 (1-20 residues) expressed in Escherichia coli by ITC analysis

Compound | Kd [1] | Kd ([2]; read-out: Kd) | Kd [2] | Kd [3] | Kd [4] | further results
CC(=O)NCCCC[C@H](NC(=O)CNC(=O)CN)C(=O)NCC(=O)N[C@@H](CC(C)C)C(=O)NCC(=O)N[C@@H](CCCCNC(C)=O)C(=O)NCC(=O)NCC(=O)N[C@@H](C)C(=O)O | – | – | Not Active | – | – | –
C[C@H](N)C(=O)N[C@@H](CCCNC(=N)N)C(=O)N[C@H](C(=O)N[C@@H](CCCCN)C(=O)N[C@@H](CCC(N)=O)C(=O)N[C@H](C(=O)N[C@@H](C)C(=O)N[C@@H](CCCNC(=N)N)C(=O)N[C@@H](CCCCN)C(=O)N[C@@H](CO)C(=O)N[C@H](C(=O)NCC(=O)O)[C@@H](C)O)[C@@H](C)O)[C@@H](C)O | – | – | Not Active | – | – | –
CC(=O)NCCCC[C@H](NC(=O)CN)C(=O)NCC(=O)NCC(=O)N[C@@H](CCCCN)C(=O)NCC(=O)N[C@@H](CC(C)C)C(=O)NCC(=O)N[C@@H](CCCCN)C(=O)NCC(=O)NCC(=O)N[C@@H](C)C(=O)N[C@@H](CCCCN)C(=O)N[C@@H](CCCNC(=N)N)C(=O)O | – | – | Not Active | – | – | Kd [6]: Not Active
C[C@H](NC(=O)[C@H](CCCCN)NC(=O)CNC(=O)CNC(=O)[C@@H](NC(=O)[C@H](CO)NC(=O)[C@H](CCCCN)NC(=O)[C@@H](N)CCCNC(=N)N)[C@@H](C)O)C(=O)N1CCC[C@H]1C(=O)N[C@@H](CCCNC(=N)N)C(=O)N[C@@H](CCCCN)C(=O)N[C@@H](CCC(N)=O)C(=O)O | – | – | Not Active | – | – | –
H-LGK(Ac)GGAK(Ac)RHRK-OH | – | 214 µM | – | – | – | –
H-LGKGGAK(Ac)RHRK-OH | – | – | Not Active | – | – | –
H-SGRGK(Ac)GGK(Ac)GL-OH | Not Active | 28.1 µM | – | Not Active | Not Active | Kd ([6]; read-out: Kd): 623 µM

Now from value to compound, other results behind:

Kd [1] | Kd ([2]; read-out: Kd) | Kd [2] | Compound | Kd [3] | Kd [4] | further results
Not Active | 0.167 µM | – | Cc1cncc(-c2ccc(N[C@@H]3CCNC[C@H]3OCC3CCS(=O)(=O)CC3)c3[nH]c(=O)c(C)cc23)c1 | – | – | –
Not Active | 50.5 µM | – | CC(=O)NCCCC[C@H](NC(=O)CNC(=O)[C@H](CC(C)C)NC(=O)CNC(=O)[C@H](CCCCN)NC(=O)CNC(=O)CNC(=O)[C@H](CCCCN)NC(=O)CN)C(=O)NCC(=O)NCC(=O)N[C@@H](C)C(=O)N[C@@H](CCCCN)C(=O)N[C@@H](CCCNC(=N)N)C(=O)O | Not Active | Not Active | Kd [5]: 2.5 µM
– | – | Not Active | CC(=O)NCCCC[C@H](NC(=O)CNC(=O)CNC(=O)[C@H](CCCCN)NC(=O)CN)C(=O)NCC(=O)N[C@@H](CC(C)C)C(=O)NCC(=O)N[C@@H](CCCCN)C(=O)NCC(=O)NCC(=O)N[C@@H](C)C(=O)N[C@@H](CCCCN)C(=O)N[C@@H](CCCNC(=N)N)C(=O)O | – | – | –
Not Active | 48 µM | – | H-SGRGK(Ac)GGKGL-OH | Not Active | Not Active | Kd [7]: 22 µM
Not Active | 42.5 µM | – | H-SGRGK(Ac)QGGKARA-OH | Not Active | Not Active | –
– | 1160 µM | – | H-SGRGKGGK(Ac)GL-OH | – | – | –
